Measurements reported in ChEMBL document CHEMBL1667724, “Landomycins P-W, cytotoxic angucyclines from Streptomyces cyanogenus S-136” (J Nat Prod, 2011).
pIC50: −log10 of the molar value.

Experiments:
MCF7 = assay: Cytotoxicity against ER-positive human MCF7 cells after 24 hrs by trypan blue staining; type: functional, cell-based; details: for IC50: mcf7; for pIC50: Homo sapiens, MCF7, 24 h, read-out: IC50
Summary of the method: (§1)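 Cells grown in DMEM; 50 × 10^3 cells per well seeded and left to attach overnight, then medium replaced with fresh medium containing a range of compound concentrations for 24 hours at 37 °C. Adherent plus floating cells pooled, resuspended in PBS, and stained with 0.4% trypan blue for 3 min. Live and dead cells counted on a hemocytometer. IC50 taken from dose-response curves as the mean of three experiments. Ethanol served as positive control and untreated medium as negative control.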

[1] = Cytotoxicity against ER-refractory human MDA231 cells after 24 hrs by trypan blue staining; type: functional, cell-based; details: MDA-MB-231, 24 h; summary of the method: as §1

## Cc1cc(O)c2c3c(ccc2c1)C(=O)c1c(O[C@H]2C[C@@H](O)[C@H](O[C@H]4C[C@@H](O[C@H]5CC[C@H](O[C@H]6C[C@@H](O)[C@H](O[C@H]7C[C@@H](O[C@H]8CC[C@H](O)[C@H](C)O8)[C@H](O)[C@@H](C)O7)[C@@H](C)O6)[C@H](C)O5)[C@H](O)[C@@H](C)O4)[C@@H](C)O2)cccc1C3=O [LANDOMYCIN T]
MCF7
  IC50: Not Active
[1]
  pIC50: 5.73

## Cc1cc(O)c2c(c1)C[C@@H](O)C1=C2C(=O)c2c(O)ccc(O[C@H]3C[C@@H](O)[C@H](O[C@H]4C[C@@H](O[C@H]5CC[C@H](O[C@H]6C[C@@H](O)[C@H](O[C@H]7C[C@@H](O)[C@H](O)[C@@H](C)O7)[C@@H](C)O6)[C@H](C)O5)[C@H](O)[C@@H](C)O4)[C@@H](C)O3)c2C1=O [LANDOMYCIN B]
MCF7
  pIC50: 5.37
[1]
  pIC50: 5.74

## Cc1cc(O)c2c(c1)C[C@@H](O)C1=C2C(=O)c2cccc(O[C@H]3C[C@@H](O)[C@H](O[C@H]4C[C@@H](O[C@H]5CC[C@H](O[C@H]6C[C@@H](O)[C@H](O[C@H]7C[C@@H](O[C@H]8CC[C@H](O)[C@H](C)O8)[C@H](O)[C@@H](C)O7)[C@@H](C)O6)[C@H](C)O5)[C@H](O)[C@@H](C)O4)[C@@H](C)O3)c2C1=O [LANDOMYCIN S]
MCF7
  pIC50: 5.17
[1]
  pIC50: 5.82

## Cc1cc(O)c2c3c(ccc2c1)C(=O)c1c(O[C@H]2C[C@@H](O)[C@H](O[C@H]4C[C@@H](O)[C@H](O)[C@@H](C)O4)[C@@H](C)O2)cccc1C3=O [LANDOMYCIN O]
MCF7
  IC50: Not Active
[1]
  pIC50: 5.45

## Cc1cc(O)c2c3c(ccc2c1)C(=O)c1c(O[C@H]2C[C@@H](O)[C@H](O[C@H]4C[C@@H](O[C@H]5CC[C@H](O)[C@H](C)O5)[C@H](O)[C@@H](C)O4)[C@@H](C)O2)ccc(O)c1C3=O [LANDOMYCIN Q]
MCF7
  IC50: Not Active
[1]
  pIC50: 5.41

## Cc1cc(O)c2c3c(ccc2c1)C(=O)c1c(O[C@H]2C[C@@H](O)[C@H](O[C@H]4C[C@@H](O[C@H]5CC[C@H](O)[C@H](C)O5)[C@H](O)[C@@H](C)O4)[C@@H](C)O2)cccc1C3=O [LANDOMYCIN P]
MCF7
  IC50: Not Active
[1]
  pIC50: 5.45

## Cc1cc(O)c2c(c1)C[C@@H](O)C1=C2C(=O)c2c(O)ccc(O)c2C1=O [LANDOMYCINONE]
MCF7
  pIC50: 5.68
[1]
  pIC50: 5.85

## Cc1cc(O)c2c3c(ccc2c1)C(=O)c1c(O[C@H]2C[C@@H](O)[C@H](O[C@H]4C[C@@H](O[C@H]5CC[C@H](O[C@H]6C[C@@H](O)[C@H](O[C@H]7C[C@@H](O[C@H]8CC[C@H](O)[C@H](C)O8)[C@H](O)[C@@H](C)O7)[C@@H](C)O6)[C@H](C)O5)[C@H](O)[C@@H](C)O4)[C@@H](C)O2)ccc(O)c1C3=O [LANDOMYCIN U]
MCF7
  pIC50: 5.68
[1]
  pIC50: 5.14

## Cc1cc(O)c2c3c(ccc2c1)C(=O)c1c(O)ccc(O)c1C3=O [ANHYDROLANDOMYCINONE]
MCF7
  pIC50: 5.74
[1]
  pIC50: 5.70

## Cc1cc(O)c2c(c1)C[C@@H](O)C1=C2C(=O)c2cccc(O[C@H]3C[C@@H](O)[C@H](O[C@H]4C[C@@H](O[C@H]5CC[C@H](O[C@H]6C[C@@H](O)[C@H](O[C@H]7C[C@@H](O)[C@H](O)[C@@H](C)O7)[C@@H](C)O6)[C@H](C)O5)[C@H](O)[C@@H](C)O4)[C@@H](C)O3)c2C1=O [LANDOMYCIN V]
MCF7
  pIC50: 5.21
[1]
  pIC50: 5.82

## Cc1cc(O)c2c(c1)C[C@@H](O)C1=C2C(=O)c2c(O)ccc(O[C@H]3C[C@@H](O)[C@H](O[C@H]4C[C@@H](O[C@H]5CC[C@H](O[C@H]6C[C@@H](O)[C@H](O[C@H]7C[C@@H](O[C@H]8CC[C@H](O)[C@H](C)O8)[C@H](O)[C@@H](C)O7)[C@@H](C)O6)[C@H](C)O5)[C@H](O)[C@@H](C)O4)[C@@H](C)O3)c2C1=O [LANDOMYCIN A]
MCF7
  pIC50: 5.60
[1]
  pIC50: 5.85

## Cc1cc(O)c2c3c(ccc2c1)C(=O)c1c(O)cccc1C3=O [TETRANGULOL]
MCF7
  IC50: Not Active
[1]
  pIC50: 5.82

## Cc1cc(O)c2c3c(ccc2c1)C(=O)c1c(O[C@H]2C[C@@H](O)[C@H](O[C@H]4C[C@@H](O[C@H]5CC[C@H](O[C@H]6C[C@@H](O)[C@H](O[C@H]7C[C@@H](O)[C@H](O)[C@@H](C)O7)[C@@H](C)O6)[C@H](C)O5)[C@H](O)[C@@H](C)O4)[C@@H](C)O2)ccc(O)c1C3=O [LANDOMYCIN W]
MCF7
  pIC50: 5.16
[1]
  pIC50: 5.58

## Cc1cc(O)c2c(c1)C[C@@H](O)C1=C2C(=O)c2c(O)ccc(O[C@H]3C[C@@H](O)[C@H](O[C@H]4C[C@@H](O)[C@H](O)[C@@H](C)O4)[C@@H](C)O3)c2C1=O [LANDOMYCIN D]
MCF7
  pIC50: 5.12
[1]
  pIC50: 5.76

## Cc1cc(O)c2c3c(ccc2c1)C(=O)c1c(O[C@H]2C[C@@H](O)[C@H](O[C@H]4C[C@@H](O[C@H]5CC[C@H](O[C@H]6C[C@@H](O)[C@H](O[C@H]7C[C@@H](O)[C@H](O)[C@@H](C)O7)[C@@H](C)O6)[C@H](C)O5)[C@H](O)[C@@H](C)O4)[C@@H](C)O2)cccc1C3=O [LANDOMYCIN M]
MCF7
  pIC50: 5.15
[1]
  pIC50: 5.72

## Cc1cc(O)c2c(c1)C[C@@H](O)C1=C2C(=O)c2cccc(O[C@H]3C[C@@H](O)[C@H](O[C@H]4C[C@@H](O)[C@H](O)[C@@H](C)O4)[C@@H](C)O3)c2C1=O [LANDOMYCIN F]
MCF7
  IC50: Not Active
[1]
  pIC50: 5.74

## Cc1cc(O)c2c3c(ccc2c1)C(=O)c1c(O[C@H]2C[C@@H](O)[C@H](O[C@H]4C[C@@H](O)[C@H](O)[C@@H](C)O4)[C@@H](C)O2)ccc(O)c1C3=O [LANDOMYCIN R]
MCF7
  IC50: Not Active
[1]
  pIC50: 5.77

## C[C@]1(O)CC(=O)c2c(ccc3c2C(=O)c2cccc(O)c2C3=O)C1 [TETRANGOMYCIN]
MCF7
  IC50: Not Active
[1]
  pIC50: 5.81
